# How the values were obtained:
# [1] = target: T1, Oxysterols receptor LXR-alpha (Homo sapiens, UniProt Q13133); experiment: Agonist activity at LXRalpha LBD by HTRF cofactor peptide recruitment assay; type: functional
# T1 sequence (Q13133 whole entry): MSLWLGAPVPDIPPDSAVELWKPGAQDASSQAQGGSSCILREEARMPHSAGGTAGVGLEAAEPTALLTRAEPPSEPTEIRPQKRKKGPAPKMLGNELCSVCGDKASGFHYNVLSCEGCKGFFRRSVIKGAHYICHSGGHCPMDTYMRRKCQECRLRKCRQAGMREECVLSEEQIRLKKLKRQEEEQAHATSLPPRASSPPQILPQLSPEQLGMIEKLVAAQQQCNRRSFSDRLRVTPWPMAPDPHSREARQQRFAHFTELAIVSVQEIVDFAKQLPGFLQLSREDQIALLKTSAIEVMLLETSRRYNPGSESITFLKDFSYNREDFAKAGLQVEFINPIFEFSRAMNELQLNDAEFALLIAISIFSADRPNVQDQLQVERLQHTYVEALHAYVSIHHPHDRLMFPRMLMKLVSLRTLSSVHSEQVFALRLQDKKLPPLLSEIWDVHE
# [2] = target: T2, Oxysterols receptor LXR-beta (Homo sapiens, UniProt P55055); experiment: Agonist activity at LXRbeta LBD by HTRF cofactor peptide recruitment assay; type: functional
# T2 sequence (P55055 whole entry): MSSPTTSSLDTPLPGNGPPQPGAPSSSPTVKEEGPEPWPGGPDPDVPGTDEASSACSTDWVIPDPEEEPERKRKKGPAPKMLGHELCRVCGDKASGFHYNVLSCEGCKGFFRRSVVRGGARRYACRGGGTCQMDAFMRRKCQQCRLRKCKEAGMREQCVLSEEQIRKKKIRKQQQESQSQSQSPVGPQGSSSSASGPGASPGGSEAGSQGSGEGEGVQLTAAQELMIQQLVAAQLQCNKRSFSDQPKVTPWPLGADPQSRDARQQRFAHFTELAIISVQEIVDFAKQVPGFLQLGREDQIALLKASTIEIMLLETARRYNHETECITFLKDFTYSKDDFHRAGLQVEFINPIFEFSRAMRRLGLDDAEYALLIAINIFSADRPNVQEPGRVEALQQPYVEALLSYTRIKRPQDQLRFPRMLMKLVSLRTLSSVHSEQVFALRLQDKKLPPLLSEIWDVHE
# [3] = target: T2, Oxysterols receptor LXR-beta; experiment: Activation of LXRbeta co-transfected in COS7 cells with RXRalpha by reporter transactivation assay; type: functional, cell-based, COS-7
# How it was run: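 Cells exposed to vehicle or compound for 16 h; LXR reporter activation read as luciferase activity in cell lysate. EC50 derived from means of quadruplicate samples, single experiment.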
# THP-1 [4] = experiment: Ratio of induction of ABCA1 gene expression in THP1 cells at 10 uM to control; type: functional, Homo sapiens
# THP-1 [5] = experiment: Induction of cholesterol efflux in THP1 cells after 18 hrs; type: functional, cell-based; details: Homo sapiens, THP-1, 18 h
# HepG2 = experiment: Ratio of induction of lipogenesis in HepG2 cells at 10 uM to control after 24 hrs; type: functional, Homo sapiens
# THP-1 [6] = experiment: Ratio of induction of cholesterol efflux in THP1 cells at 10 uM to control after 18 hrs; type: functional, Homo sapiens
# HepG2 (Homo sapiens) = experiment: Ratio of induction of SREBP1c gene expression in HepG2 cells at 10 uM to control
EC50 [1] [nM],EC50 [2] [nM],EC50 [3] [nM],EC50 (THP-1 [5]) [nM],SMILES,Ratio (THP-1 [4]),Ratio (HepG2),Ratio (THP-1 [6]),Ratio (HepG2 (Homo sapiens))
570,90,52,210,CC(C)(C)OC(=O)n1c(-c2ccc3c(c2)CC(NS(=O)(=O)c2c(F)cccc2F)C3)cc2ccccc21 (centres undefined),7.5,3.2,1.7,3
540,110,363,570,CC(C)(C)OC(=O)n1c(-c2ccc3c(c2)CC(NS(=O)(=O)c2cccs2)C3)cc2ccccc21 (centres undefined),7.3,1.7,1.5,2.9
4300,460,120,570,CC(C)(C)OC(=O)n1c(-c2ccc3c(c2)CC(NS(=O)(=O)c2ccc(F)cc2)C3)cc2ccccc21 (centres undefined),11.4,2,1.7,2

# Source: ChEMBL document CHEMBL1139922, “Discovery and structure-activity relationship studies of indole derivatives as liver X receptor (LXR) agonists” (Bioorg Med Chem Lett, 2007)
